Where two headings read alike, the source gives them in different places.
Assays:
PfKASIII [1] = target: T1, PfKASIII (Plasmodium falciparum, UniProt O77078); assay: PfKASIII inhibitor screen; type: biochemical
[2] = system: J774 murine monocyte-like macrophage line (subclone G8); assay: Toxicity assay; type: cell-based
P. falciparum parasites = assay: In vitro malaria growth inhibition assay, strain not specified or both strains; type: cell-based, Plasmodium falciparum; details: drug resistant and sensitive parasites
In short: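 P. falciparum D6 (chloroquine-sensitive, Sierra Leone I) and W2 (chloroquine-resistant, Indochina I) clones were cultured under 90% N2/5% O2/5% CO2 with 10% human serum and 6% haematocrit A+ red cells. Cultures at 3% parasitaemia with ≥70% rings were put on predosed plates for 24 h. [3H]-hypoxanthine was then added for 18 h, and cells were harvested and counted. IC50 was taken from a four-parameter nonlinear regression.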

bacterial KAS enzymes = details: cited from earlier work
PfKASIII [3] = target: T1, PfKASIII; details: read-out: PfKASIII IC50; cited from earlier work

Compound | PfKASIII inhibition (in words) (PfKASIII [1]) | toxicity against the mammalian cell line (in words) [2] | other results
C/C=C/CCCCCCCC(=O)NS(=O)(=O)c1ccc(N)cc1 [Compound 2e] | failed to inhibit PfKASIII at the highest concentration tested |  | IC50 (PfKASIII [1]): > 1000 µM
NC1CCC(S(=O)(=O)c2cc(O)c3ccccc3c2O)CC1 (stereo not drawn) [Compound 3b] |  | little toxicity | 
Nc1ccc(S(=O)(=O)c2cc(O)c3ccccc3c2O)c(Cl)c1 [Compound 3c] | the most potent compound within the class of sulfonyls |  | 
CC(C)c1ccc(S(=O)(=O)c2ccc(C(C)C)cc2)cc1 [Compound 3g] |  | significant toxicity | 
c1ccc(SSc2ccccc2)cc1 [Compound 1d] |  | little toxicity | 
O=[N+]([O-])c1c(Cl)sc(Cl)c1S(=O)(=O)Nc1ccc(C(F)(F)F)cc1 [Compound 2g] |  |  | antimalarial activity / parasite growth inhibition (in words) (P. falciparum parasites): modest activity
COc1ncnc(NS(=O)(=O)c2ccc(N)cc2)c1OC [Compound 2c] | failed to inhibit PfKASIII at the highest concentration tested |  | IC50 (PfKASIII [1]): > 1000 µM; antimalarial activity / parasite growth inhibition (in words) (P. falciparum parasites): robust antimalarial activity
CCCCS(=O)(=O)CCOC(=O)c1ccc([N+](=O)[O-])cc1 [Compound 3r] | potent inhibitors of PfKASIII | significant toxicity | antimalarial activity / parasite growth inhibition (in words) (P. falciparum parasites): fail to inhibit parasite growth
Cc1ccc(S(=O)(=O)c2cc(O)c3ccccc3c2O)cc1 [Compound 3a] |  | little toxicity | 
Cc1ccc(S/C=C/S(=O)(=O)Cc2ccccc2)cc1 [Compound 3n] |  | significant toxicity | 
C=C/C(C)=C/[C@@]1(C)SC(=O)C(C)=C1O [Thiolactomycin] |  |  | in vivo IC50, bacterial KAS enzymes (bacterial KAS enzymes): 75 µM; IC50 (PfKASIII [3]): > 330 µM
O=S(=O)(Nc1cccc(Cl)c1)c1ccccc1 [Compound 2b] |  | significant toxicity | 
